The source made the active and inactive calls. The calls are words filed in the database; no cut-off is given here.
Legend:
[1] = target: T1, Lysosomal acid glucosylceramidase (Homo sapiens, UniProt P04062); experiment: Inhibition of recombinant glucocerebrosidase in McIlvaine buffer at pH 5.2 after 10 mins by fluorometric analysis
T1 sequence (P04062 whole entry): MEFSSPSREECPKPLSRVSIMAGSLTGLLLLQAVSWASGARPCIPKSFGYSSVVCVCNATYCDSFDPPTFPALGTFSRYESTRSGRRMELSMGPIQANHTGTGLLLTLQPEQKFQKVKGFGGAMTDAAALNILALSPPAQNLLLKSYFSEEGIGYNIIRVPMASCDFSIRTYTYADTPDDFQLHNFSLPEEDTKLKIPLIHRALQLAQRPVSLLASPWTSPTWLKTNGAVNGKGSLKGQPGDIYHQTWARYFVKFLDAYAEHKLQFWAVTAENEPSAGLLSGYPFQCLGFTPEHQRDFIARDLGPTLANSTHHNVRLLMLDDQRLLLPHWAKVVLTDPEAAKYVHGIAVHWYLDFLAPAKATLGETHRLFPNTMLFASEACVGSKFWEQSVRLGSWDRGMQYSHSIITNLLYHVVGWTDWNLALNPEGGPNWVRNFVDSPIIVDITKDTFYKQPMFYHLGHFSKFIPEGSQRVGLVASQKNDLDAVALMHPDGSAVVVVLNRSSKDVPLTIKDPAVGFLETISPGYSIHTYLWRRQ
Procedure, shortened: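 Imiglucerase in McIlvaine buffer pH 5.2 containing 0.2% (w/v) sodium taurocholate and 0.1% (v/v) Triton X-100. Enzyme pre-incubated 30 min at 37 °C with inhibitor. Then 4 mM 4-methylumbelliferyl β-D-glucopyranoside (substrate solution), 10 min at 37 °C. Stop with 100 mM glycine/NaOH pH 10.6, fluorescence ex 355/em 460 nm. IC50 from % activity vs log[I], at least five concentrations.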

Alpha-galactosidase = Alpha-galactosidase (Coffea arabica, UniProt Q42656); experiment: Inhibition of alpha-galactosidase from coffee beans
Alpha-galactosidase, sequence (Q42656 whole entry): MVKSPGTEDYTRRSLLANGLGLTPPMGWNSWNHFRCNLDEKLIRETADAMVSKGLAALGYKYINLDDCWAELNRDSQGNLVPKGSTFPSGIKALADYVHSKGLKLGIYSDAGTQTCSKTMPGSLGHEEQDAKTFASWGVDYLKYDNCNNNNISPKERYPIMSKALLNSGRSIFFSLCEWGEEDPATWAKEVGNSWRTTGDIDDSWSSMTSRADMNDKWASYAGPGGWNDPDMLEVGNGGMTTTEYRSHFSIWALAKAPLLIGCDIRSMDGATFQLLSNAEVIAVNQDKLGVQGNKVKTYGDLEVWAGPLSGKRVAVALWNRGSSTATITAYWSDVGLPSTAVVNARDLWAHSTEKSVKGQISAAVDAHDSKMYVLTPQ

[2] = target: Probable alpha-glucosidase Os06g0675700 (Oryza sativa Japonica Group, UniProt Q653V7); experiment: Inhibition of rice alpha-glucosidase
Probable alpha-glucosidase Os06g0675700, sequence (Q653V7 whole entry): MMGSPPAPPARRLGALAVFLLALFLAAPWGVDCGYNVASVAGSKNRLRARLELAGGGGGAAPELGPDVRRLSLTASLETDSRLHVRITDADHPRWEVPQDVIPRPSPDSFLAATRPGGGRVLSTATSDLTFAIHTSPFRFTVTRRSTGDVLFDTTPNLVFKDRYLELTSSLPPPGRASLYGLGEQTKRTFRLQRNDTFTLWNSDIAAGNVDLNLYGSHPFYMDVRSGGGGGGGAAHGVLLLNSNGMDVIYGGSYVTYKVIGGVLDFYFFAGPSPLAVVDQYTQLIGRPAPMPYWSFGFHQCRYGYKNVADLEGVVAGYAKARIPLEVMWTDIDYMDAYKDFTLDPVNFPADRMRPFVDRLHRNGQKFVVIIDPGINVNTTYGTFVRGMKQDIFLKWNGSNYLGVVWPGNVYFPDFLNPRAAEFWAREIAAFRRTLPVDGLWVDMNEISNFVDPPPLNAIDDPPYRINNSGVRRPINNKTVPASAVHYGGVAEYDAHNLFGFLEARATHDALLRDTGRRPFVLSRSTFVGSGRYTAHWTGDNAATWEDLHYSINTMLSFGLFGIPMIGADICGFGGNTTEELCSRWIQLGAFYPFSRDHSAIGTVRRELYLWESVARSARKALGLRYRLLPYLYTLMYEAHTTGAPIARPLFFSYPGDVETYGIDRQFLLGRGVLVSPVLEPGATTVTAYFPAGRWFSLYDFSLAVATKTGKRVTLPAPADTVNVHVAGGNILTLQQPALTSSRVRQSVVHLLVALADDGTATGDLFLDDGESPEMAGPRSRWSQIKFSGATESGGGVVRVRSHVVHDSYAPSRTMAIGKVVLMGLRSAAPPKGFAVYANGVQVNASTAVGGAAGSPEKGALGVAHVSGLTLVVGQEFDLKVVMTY

[3] = target: Oligo-1,6-glucosidase IMA1 (Saccharomyces cerevisiae S288c, UniProt P53051); experiment: Inhibition of yeast alpha-glucosidase
Oligo-1,6-glucosidase IMA1, sequence (P53051 whole entry): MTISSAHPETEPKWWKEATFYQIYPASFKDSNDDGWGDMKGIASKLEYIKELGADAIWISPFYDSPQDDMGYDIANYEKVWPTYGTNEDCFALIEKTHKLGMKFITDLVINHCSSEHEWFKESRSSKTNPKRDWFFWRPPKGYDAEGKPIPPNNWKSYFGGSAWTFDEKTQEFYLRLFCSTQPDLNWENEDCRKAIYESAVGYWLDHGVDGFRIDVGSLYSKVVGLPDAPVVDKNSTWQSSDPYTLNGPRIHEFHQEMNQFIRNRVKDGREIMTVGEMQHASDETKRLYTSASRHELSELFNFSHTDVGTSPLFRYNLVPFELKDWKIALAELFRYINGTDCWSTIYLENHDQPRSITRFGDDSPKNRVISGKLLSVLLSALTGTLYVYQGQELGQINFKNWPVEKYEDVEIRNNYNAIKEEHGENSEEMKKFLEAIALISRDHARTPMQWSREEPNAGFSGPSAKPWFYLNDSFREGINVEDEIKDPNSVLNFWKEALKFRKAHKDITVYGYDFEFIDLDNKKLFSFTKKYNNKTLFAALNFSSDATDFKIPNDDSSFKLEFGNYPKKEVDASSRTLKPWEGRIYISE

[4] = Cytotoxicity against human wild type fibroblasts at up to 300 uM after 24 hrs by MTT assay; assay type: cell-based; conditions: fibroblast
Beta-galactosidase = target: T2, Beta-galactosidase (Bos taurus, UniProt Q58D55); experiment: Inhibition of bovine liver beta-galactosidase
T2 sequence (Q58D55 whole entry): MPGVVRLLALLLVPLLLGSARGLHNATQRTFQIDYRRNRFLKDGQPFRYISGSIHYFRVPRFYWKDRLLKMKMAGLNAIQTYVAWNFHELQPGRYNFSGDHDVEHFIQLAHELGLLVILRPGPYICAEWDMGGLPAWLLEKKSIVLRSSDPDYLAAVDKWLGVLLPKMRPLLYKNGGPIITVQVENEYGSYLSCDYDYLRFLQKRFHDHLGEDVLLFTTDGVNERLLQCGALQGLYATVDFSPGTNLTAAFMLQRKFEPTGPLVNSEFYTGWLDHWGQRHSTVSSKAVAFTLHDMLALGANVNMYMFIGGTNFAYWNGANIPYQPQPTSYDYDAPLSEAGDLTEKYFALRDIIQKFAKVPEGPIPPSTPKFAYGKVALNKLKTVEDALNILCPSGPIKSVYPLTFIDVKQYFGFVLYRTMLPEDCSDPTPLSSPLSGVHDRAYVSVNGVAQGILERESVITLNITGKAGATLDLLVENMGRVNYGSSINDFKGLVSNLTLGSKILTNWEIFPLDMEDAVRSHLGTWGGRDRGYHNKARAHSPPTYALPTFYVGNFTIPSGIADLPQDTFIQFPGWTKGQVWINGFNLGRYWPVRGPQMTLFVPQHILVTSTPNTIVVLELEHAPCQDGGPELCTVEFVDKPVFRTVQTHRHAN

[5] = target: T1, Lysosomal acid glucosylceramidase; experiment: Competitive inhibition of recombinant glucocerebrosidase
[6] = target: T1, Lysosomal acid glucosylceramidase; experiment: Inhibition of recombinant glucocerebrosidase in McIlvaine buffer at pH 7.4 after 10 mins by fluorometric analysis
[7] = target: T3, Lysosomal acid glucosylceramidase (Homo sapiens) (UniProt P04062); experiment: Inhibition of glucocerebrosidase in human intact fibroblasts at 50 uM after 24 hrs by fluorometric analysis
T3 sequence (whole entry): T1 sequence (P04062 whole entry)
Procedure, shortened: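 Fibroblasts grown in MEM with 15% inactivated FCS, 37 °C, 5% CO2, passages 14–30. Plated in DMEM with aminocyclitol (50 μM final, from DMSO) for 24 h, washed with PBS. GCase assayed with 1 h incubation at 37 °C, stopped with 100 mM glycine-NaOH pH 10.6, fluorescence 355/460 nm. Untreated and treated cells in quadruplicate.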

[8] = target: T4, Ceramide glucosyltransferase (Homo sapiens) (UniProt Q16739); experiment: Inhibition of glucosylceramide synthase in human A549 cells at 250 uM after 35 mins by fluorometric analysis; assay type: cell-based
T4 sequence (whole entry): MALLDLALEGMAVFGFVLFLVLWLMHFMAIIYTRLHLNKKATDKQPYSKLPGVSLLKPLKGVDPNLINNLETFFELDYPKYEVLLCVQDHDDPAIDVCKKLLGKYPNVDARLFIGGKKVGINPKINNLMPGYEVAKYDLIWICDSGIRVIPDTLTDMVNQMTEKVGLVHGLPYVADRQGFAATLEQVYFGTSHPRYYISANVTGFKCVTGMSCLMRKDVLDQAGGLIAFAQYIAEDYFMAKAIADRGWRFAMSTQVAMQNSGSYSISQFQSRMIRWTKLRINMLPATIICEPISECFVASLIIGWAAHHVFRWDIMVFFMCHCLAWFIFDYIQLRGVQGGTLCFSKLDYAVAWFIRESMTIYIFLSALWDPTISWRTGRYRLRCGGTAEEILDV

[9] = target: T3, Lysosomal acid glucosylceramidase (Homo sapiens); experiment: Enzyme stabilization ratio of recombinant glucocerebrosidase activity at 48 degC to at 37 degC at 100 uM after 60 mins
[10] = target: T3, Lysosomal acid glucosylceramidase (Homo sapiens); experiment: Thermal stabilization of recombinant glucocerebrosidase assessed as enzyme activity at 150 uM at 48 degC after 60 mins
Procedure, shortened: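 GCase (2 mg/mL) heated at 48 °C, pH 7.4, with water (control) or compound at 10–150 μM final, for 20, 40 or 60 min. Then acetate-phosphate pH 5.0 and 4 mM 4-methylumbelliferyl β-D-glucoside in McIlvaine pH 5.2 added, 10 min at 37 °C. Stopped with glycine pH 10.6, 4-methylumbelliferone measured. Activity relative to identical assay at 37 °C. SR = relative activity with vs without inhibitor.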

Compound | IC50 [1] [µM] | IC50 (Alpha-galactosidase) [µM] | IC50 [2] [µM] | IC50 [3] [µM] | Activity [4] | IC50 (Beta-galactosidase) [µM] | also measured
O[C@@H]1[C@@H](O)[C@H](O)[C@@H](NCc2cn(CCCc3nc4ccc(C(F)(F)F)cc4[nH]3)nn2)[C@H](O)[C@H]1O | 12.2 |  |  |  |  |  | 
CCCCCCCCn1cc(CN[C@H]2[C@H](O)[C@@H](O)[C@H](O)[C@@H](O)[C@@H]2O)nn1 | 2.25 | > 100 | > 100 | > 100 | Non-toxic | > 100 | 
CCCCOCCCOCCCn1cc(CN[C@H]2[C@H](O)[C@@H](O)[C@H](O)[C@@H](O)[C@@H]2O)nn1 | 181 |  |  |  |  |  | 
O[C@@H]1[C@@H](O)[C@H](O)[C@@H](NCc2cn(C3CSCCCSC3)nn2)[C@H](O)[C@H]1O | 35.9 |  |  |  |  |  | 
O[C@@H]1[C@@H](O)[C@H](O)[C@@H](NCc2cn(Cc3cccc(I)c3)nn2)[C@H](O)[C@H]1O | 10.3 |  |  |  |  |  | 
CCCCc1ncc(Cn2cc(CN[C@H]3[C@H](O)[C@@H](O)[C@H](O)[C@@H](O)[C@@H]3O)nn2)[nH]1 | 237 |  |  |  |  |  | 
CCCCCCCCCCCn1cc(CN[C@H]2[C@H](O)[C@@H](O)[C@H](O)[C@@H](O)[C@@H]2O)nn1 | 0.06 | > 100 | > 100 | > 100 | Non-toxic | > 100 | Ki [5]: 50 nM; IC50 [6]: 100 nM; inhibition [7]: 97%; inhibition [8]: 29%; Ratio [9]: 30.5
CN1CCN(Cc2cccc(Cn3cc(CN[C@H]4[C@H](O)[C@@H](O)[C@H](O)[C@@H](O)[C@@H]4O)nn3)c2)CC1 | 66.5 |  |  |  |  |  | 
OCCCCCCCn1cc(CN[C@H]2[C@H](O)[C@@H](O)[C@H](O)[C@@H](O)[C@@H]2O)nn1 | 5.8 |  |  |  |  |  | 
O[C@@H]1[C@@H](O)[C@H](O)[C@@H](NCc2cn(Cc3cc(OCc4ccccc4)cc(OCc4ccccc4)c3)nn2)[C@H](O)[C@H]1O | 0.05 | > 100 | > 100 | > 100 | Non-toxic | > 100 | Ki [5]: 50 nM; IC50 [6]: 60 nM; inhibition [7]: 93%; inhibition [8]: 9%; Ratio [9]: 31.2
O[C@@H]1[C@@H](O)[C@H](O)[C@@H](NCc2cn(CCCCC3CCCCC3)nn2)[C@H](O)[C@H]1O | 1.5 | > 100 | > 100 | > 100 | Non-toxic | > 100 | Ki [5]: 290 nM; IC50 [6]: 300 nM; inhibition [7]: 30%; inhibition [8]: 8%; Ratio [9]: 7.5
OCCCCCCCCCCn1cc(CN[C@H]2[C@H](O)[C@@H](O)[C@H](O)[C@@H](O)[C@@H]2O)nn1 | 2.19 | > 100 | > 100 | > 100 | Non-toxic | 43 | Ki [5]: 890 nM; IC50 [6]: 1300 nM; inhibition [7]: 28%; inhibition [8]: 28%; Ratio [9]: 6.9
O[C@@H]1[C@@H](O)[C@H](O)[C@@H](NCc2cn(CC34CC5CC(CC(C5)C3)C4)nn2)[C@H](O)[C@H]1O | 2.2 | > 100 | > 100 | > 100 | Non-toxic | > 100 | Ki [5]: 1050 nM; IC50 [6]: 1900 nM; inhibition [7]: 63%; Activity [10]: inactive; inhibition [8]: 32%; Ratio [9]: 0.7
O[C@@H]1[C@@H](O)[C@H](O)[C@@H](NCc2cn(CCCC3CCCCC3)nn2)[C@H](O)[C@H]1O | 4.32 |  |  |  |  |  | 
CCCCCCCCCCn1cc(CN[C@H]2[C@H](O)[C@@H](O)[C@H](O)[C@@H](O)[C@@H]2O)nn1 | 0.15 | > 100 | > 100 | > 100 | Non-toxic | > 100 | 
O[C@@H]1[C@@H](O)[C@H](O)[C@@H](NCc2cn(CCCCCOCc3ccccc3)nn2)[C@H](O)[C@H]1O | 10 |  |  |  |  |  | 
CC(C)(CO)Cn1cc(CN[C@H]2[C@H](O)[C@@H](O)[C@H](O)[C@@H](O)[C@@H]2O)nn1 | 134 |  |  |  |  |  | 
CCCCCCCCCCN[C@H]1[C@H](O)[C@@H](O)[C@H](O)[C@@H](O)[C@@H]1O |  | > 100 | > 100 | > 100 | Non-toxic | > 100 | Ratio [9]: 4.9
CSCCCn1cc(CN[C@H]2[C@H](O)[C@@H](O)[C@H](O)[C@@H](O)[C@@H]2O)nn1 | 44.5 |  |  |  |  |  | 
O[C@@H]1[C@@H](O)[C@H](O)[C@@H](NCc2cn(Cc3cc4nsnc4cc3Cl)nn2)[C@H](O)[C@H]1O | 17.3 |  |  |  |  |  | 
CC(C)(C)OCCCOCCCn1cc(CN[C@H]2[C@H](O)[C@@H](O)[C@H](O)[C@@H](O)[C@@H]2O)nn1 | 325 |  |  |  |  |  | 
O[C@@H]1[C@@H](O)[C@H](O)[C@@H](NCc2cn(Cc3ccc(CN4CCCCC4)cc3)nn2)[C@H](O)[C@H]1O | 30.9 |  |  |  |  |  | 
COCCCOCCCOCCCn1cc(CN[C@H]2[C@H](O)[C@@H](O)[C@H](O)[C@@H](O)[C@@H]2O)nn1 | 453 |  |  |  |  |  | 
COCCCOCCCn1cc(CN[C@H]2[C@H](O)[C@@H](O)[C@H](O)[C@@H](O)[C@@H]2O)nn1 | 466 |  |  |  |  |  | 
O[C@@H]1[C@@H](O)[C@H](O)[C@@H](NCc2cn(CCC(c3ccccc3)c3ccccc3)nn2)[C@H](O)[C@H]1O | 1.5 | > 100 | > 100 | > 100 | Non-toxic | > 100 | Ki [5]: 770 nM; IC50 [6]: 1800 nM; inhibition [7]: 73%; Activity [10]: inactive; inhibition [8]: 18%; Ratio [9]: 0.5
CCCCCCCCCN1C[C@H](O)[C@@H](O)[C@H](O)[C@H]1CO |  | > 100 | > 100 | > 100 | Non-toxic | > 100 | 
Cn1nnc2ccc(Cn3cc(CN[C@H]4[C@H](O)[C@@H](O)[C@H](O)[C@@H](O)[C@@H]4O)nn3)cc21 | 114 |  |  |  |  |  | 

Source: ChEMBL document CHEMBL1764970, “New glucocerebrosidase inhibitors by exploration of chemical diversity of N-substituted aminocyclitols using click chemistry and in situ screening” (J Med Chem, 2011)
